By CC50 is commonly meant the concentration giving 50% cytotoxicity. A lower CC50 goes with harm at low concentration. Broadly, the MIC is the lowest concentration found to suppress growth.

The values that follow come from ChEMBL document CHEMBL1134964, “Heterocyclic benzazole derivatives with antimycobacterial in vitro activity” (2002).

Assay type in all cases: functional
The subject of experiment [1] is HeLa. The experiment is described as follows: The compound was tested for cytotoxicity against HeLa cells. The conditions noted are these: Homo sapiens.
Experiment [2] deals with Mycobacterium kansasii. The experiment is described as follows: In vitro inhibition of Mycobacterium Kansasi (My 6 509/96) growth after 21 days culture. The conditions noted are these: 504 h.
In experiment [3] the test system is Mycobacterium avium. Nature of the experiment: In vitro inhibition of Mycobacterium Avium (My 330/88) growth after 21 days culture. The conditions noted are these: 504 h. In outline:
(§1)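 Micromethod broth MIC. Compounds tested at 500, 250, 125, 32, 16, 8, 4 and 2, plus one intermediate level between 125 and 32. Plates incubated at 37 C and read at 7, 14 and 21 days. MIC is the lowest concentration at which growth of the mycobacteria was inhibited. MIC could not be set where solubility in the test medium was limited.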

The test system of experiment [4] is Mycobacterium kansasii. Nature of the experiment: In vitro inhibition of Mycobacterium Kansasi (My 235/80) growth after 21 days culture. Conditions: 504 h.
Experiment [5] relates to Mycobacterium kansasii. The experiment is described as follows: In vitro inhibition of Mycobacterium Kansasi (My 6 509/96) growth after 7 days culture. Conditions: 168 h.
Experiment [6] has as its system Mycobacterium kansasii. Nature of the experiment: In vitro inhibition of Mycobacterium Kansasi (My 6 509/96) growth after 14 days culture. The conditions noted are these: 336 h.
The test system of experiment [7] is Mycobacterium kansasii. The experiment is described as follows: In vitro inhibition of Mycobacterium Kansasi (My 235/80) growth after 7 days culture. Conditions: 168 h.
Experiment [8] deals with Mycobacterium avium. Nature of the experiment: In vitro inhibition of Mycobacterium Avium growth after 14 days culture. Conditions: 336 h. An outline of the steps: as §1
For experiment [9], the system named is Mycobacterium kansasii. The experiment is described as follows: In vitro inhibition of Mycobacterium Kansasi (My 235/80) growth after 14 days culture. The conditions noted are these: 336 h.
Experiment [10] is described as follows: Ratio of cytotoxicity to minimum inhibitory concentration of Mycobacterium tuberculosis My 331/88 was evaluated.
The test system of experiment [11] is Mycobacterium tuberculosis. Nature of the experiment: In vitro inhibition of Mycobacterium Tuberculosis (My 331/88) growth after 14 days culture. Conditions: 336 h. An outline of the steps:
as §1

Experiment [12] relates to Mycobacterium tuberculosis. The experiment is described as follows: In vitro inhibition of Mycobacterium Tuberculosis (My 331/88) growth after 21 days culture. Conditions: 504 h. An outline of the steps:
as §1

In brackets after ≈: the same amount, converted by molar mass.

In experiment [1], `NC(=S)c1ccc(CSc2nc3ccccc3o2)cc1` gave a cytotoxic concentration (CC50) of 78.6 µM. Besides, the MIC in experiment [2] was determined as 16 µM (≈ 4.81 µg/mL); in [3] it was 32 µM (≈ 9.61 µg/mL); in experiment [4], 16 µM (≈ 4.81 µg/mL); in experiment [5], 8 µM (≈ 2.4 µg/mL); in experiment [6], 16 µM (≈ 4.81 µg/mL); in experiment [7] it was 8 µM (≈ 2.4 µg/mL). The MIC worked out at 32 µM (≈ 9.61 µg/mL) in experiment [8], 16 µM (≈ 4.81 µg/mL) in experiment [9], 8 µM (≈ 2.4 µg/mL) in [11] and 16 µM (≈ 4.81 µg/mL) in experiment [12]. The Safety index in [10] was determined as 9.8.

Consider `O=[N+]([O-])c1ccc(CSc2nc3ccccc3s2)c([N+](=O)[O-])c1`, for which the CC50 in experiment [1] is greater than 144 µM. Further, the MIC was greater than 32 µM in [2]; greater than 32 µM in experiment [3]; 16 µM (≈ 5.56 µg/mL) in experiment [4]; 8 µM (≈ 2.78 µg/mL) in experiment [5]; 8 µM (≈ 2.78 µg/mL) in [6]; 8 µM (≈ 2.78 µg/mL) in experiment [7]. The MIC in experiment [8] was greater than 32 µM; in experiment [9], 8 µM (≈ 2.78 µg/mL); in experiment [11], 2 µM (≈ 0.695 µg/mL); in experiment [12], 4 µM (≈ 1.39 µg/mL). The Safety index in experiment [10] is given as greater than 72.

With `NC(=S)c1ccc(CSc2nc3ccccc3s2)cc1`, the CC50 in experiment [1] was greater than 158 µM. In addition, the MIC worked out at 8 µM (≈ 2.53 µg/mL) in experiment [2]; 32 µM (≈ 10.1 µg/mL) in experiment [3]; 8 µM (≈ 2.53 µg/mL) in experiment [4]; 4 µM (≈ 1.27 µg/mL) in experiment [5]; 8 µM (≈ 2.53 µg/mL) in experiment [6]; 4 µM (≈ 1.27 µg/mL) in [7]. Besides, the MIC was found to be 16 µM (≈ 5.06 µg/mL) in [8], 8 µM (≈ 2.53 µg/mL) in experiment [9], 4 µM (≈ 1.27 µg/mL) in experiment [11] and 8 µM (≈ 2.53 µg/mL) in experiment [12]. Moreover, the Safety index in experiment [10] is reported as greater than 39.5.

With `N#Cc1ccc(CSc2nc3ccccc3o2)cc1`, the MIC in [2] was greater than 32 µM; in experiment [3], 62 µM (≈ 16.5 µg/mL); in experiment [4], greater than 32 µM; in [5], 16 µM (≈ 4.26 µg/mL); in experiment [6], 32 µM (≈ 8.52 µg/mL); in [7] it was 32 µM (≈ 8.52 µg/mL). Moreover, the MIC in [8] was 62 µM (≈ 16.5 µg/mL); in experiment [9] it was 32 µM (≈ 8.52 µg/mL); in experiment [11], greater than 62 µM; in experiment [12] it was greater than 62 µM.

For the compound `N#Cc1ccc(CSc2nc3ccccc3s2)cc1`, the MIC in experiment [2] was 32 µM (≈ 9.04 µg/mL); in experiment [3] it was greater than 32 µM; in [4], greater than 500 µM; in experiment [5], 16 µM (≈ 4.52 µg/mL); in [6], 32 µM (≈ 9.04 µg/mL); in experiment [7] it was 125 µM (≈ 35.3 µg/mL). The MIC in experiment [8] worked out at 32 µM (≈ 9.04 µg/mL); in experiment [9], 250 µM (≈ 70.6 µg/mL); in [11] it was 62 µM (≈ 17.5 µg/mL); in experiment [12] it was 62 µM (≈ 17.5 µg/mL).

The compound `O=[N+]([O-])c1cc(CSc2nc3ccccc3s2)cc([N+](=O)[O-])c1` displayed a CC50 in experiment [1] greater than 144 µM. In addition, the minimal inhibitory concentration (MIC) in experiment [2] is greater than 62 µM; in [3] it was 62 µM (≈ 21.5 µg/mL); in [4], greater than 62 µM; in experiment [6], 32 µM (≈ 11.1 µg/mL); in experiment [7], 16 µM (≈ 5.56 µg/mL); in experiment [8], 62 µM (≈ 21.5 µg/mL). For the same compound, the MIC was 16 µM (≈ 5.56 µg/mL) in experiment [9], 2 µM (≈ 0.695 µg/mL) in experiment [11] and 2 µM (≈ 0.695 µg/mL) in experiment [12]. For the same compound, the Safety index in [10] is on record as greater than 72.

In experiment [1], `O=[N+]([O-])c1cc(CSc2nc3ccccc3o2)cc([N+](=O)[O-])c1` came in with a CC50 greater than 151 µM. The MIC in experiment [2] is 8 µM (≈ 2.65 µg/mL); in [3] it was greater than 32 µM; in experiment [4], 4 µM (≈ 1.33 µg/mL); in [5] it was 4 µM (≈ 1.33 µg/mL); in experiment [6], 8 µM (≈ 2.65 µg/mL); in experiment [7] it was 2 µM (≈ 0.663 µg/mL). Moreover, the minimum inhibitory concentration (MIC) in experiment [8] is greater than 16 µM; in [9], 4 µM (≈ 1.33 µg/mL); in experiment [11], 8 µM (≈ 2.65 µg/mL); in experiment [12], 8 µM (≈ 2.65 µg/mL). In experiment [10], the Safety index is on record as greater than 18.9.

As for `NNC(=O)c1ccncc1` [ISONIAZID], the MIC in [2] was 4 µM (≈ 0.549 µg/mL); in experiment [3], greater than 250 µM; in experiment [4], greater than 250 µM; in [5], 2 µM (≈ 0.274 µg/mL); in experiment [6], 2 µM (≈ 0.274 µg/mL); in experiment [7] it was greater than 250 µM. Besides, the MIC was greater than 250 µM in experiment [8], greater than 250 µM in [9], 0.5 µM (≈ 0.0686 µg/mL) in experiment [11] and 1 µM (≈ 0.137 µg/mL) in experiment [12].
